Hits are enriched below; roughly 4.9% of the tested compounds scored in any of these assays.
STAT1 activator: STAT1 signaling activators, primary screen, cell-based, HTS, luciferase reporter; 2.6% of 200,000 active; NIH 3T3 STAT1-luciferase reporter, IFN-gamma, luminescence; 100% = IFN-gamma alone, no compound; activation (% of control), % at 5.5 µM; AID 932, 2007;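 active = activation above the screen-wide mean activation plus 3 SD, cut at about 130% in these data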;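 note: raw ratio to IFN-gamma control signal so 100% means no change and 0% no light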
APP 5'UTR act: activators of APP 5'UTR luciferase reporter, primary screen, SH-SY5Y cells. SH-SY5Y APP 5'UTR luciferase reporter, luminescence; zero percent = DMSO vehicle wells. activation, % at 2 µM. 1% of 190,000 active;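 active = activation above a set limit, based on mean plus 3 SD of controls, cut at about 140% in these data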
STAT1 blocker: STAT1 signaling inhibitors, primary screen, cell-based, HTS, luciferase reporter; NIH 3T3 STAT1-luciferase reporter, IFN-gamma, luminescence; inhibition, % at 5.5 µM; 0.35% of 200,000 active;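 active = inhibition above a set limit, the mean inhibition across all tested compounds plus 3 SD, cut at about 34% in these data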;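 note: 0% = IFN-gamma with DMSO and 100% = IFN-gamma with 300 µM nifuroxazide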
STAT3 inh: IL-6 driven STAT3 reporter inhibitors, primary screen, U3A cells, luciferase, luminescence, MLSCN library; AID 862, 2007; 0.89% of 190,000 active; inhibition, % at 5.5 µM; IL-6 STAT3-luciferase reporter; host cell line lacks STAT1;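 active = inhibition above the mean inhibition across all screened compounds plus 3 SD, cut at about 44% in these data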;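 note: 0% = DMSO only wells and 100% = 100 µM nifuroxazide control wells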
NF-kB expr up: activators of NF-kB expression in neurons, primary screen, cell-based, HTS; human neuronal cells, NF-kB reporter expression; stronger effect = higher value; fold change at 12.5 µM; 1.6% of 190,000 active; in the data active = fold change above about 3.3
STAT3 act: IL-6 driven STAT3 reporter potentiators, primary screen, U3A cells, luciferase, luminescence, MLSCN library. IL-6 STAT3-luciferase reporter; 100% = signal with IL-6 EC80 alone. activation (% of control), % at 5.6 µM. 0.91% of 190,000 active. AID 871, 2007;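 active = activation above the screen-wide mean of compound activation plus 3 SD, cut at about 130% in these data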;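 note: 0% = background luminescence of wells with medium and substrate only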
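System – human U3A cells carrying STAT3-luciferase construct · Probe or stimulus – Interleukin-6, 33 ng/mL · Schedule – compound 1 h, then IL-6 6 h at 37 °C · Signal – luminescence from STAT3-driven luciferase reporter · Evaluation – percent of IL-6-only median luminescence · Benchmarks – IL-6-only high control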
* marks the source's active call; other numbers are inactive results; . = not tested or not shown.

SMILES	STAT1 activator	APP 5'UTR act	STAT1 blocker	STAT3 inh	NF-kB expr up	STAT3 act
COc1ccc2nc(NC(=O)c3cc(C)oc3C)sc2c1	139*	145*	-42	23	2.5	83
CC(=O)Nc1cccc(-c2cn3ccccc3n2)c1	117	7	-19	9	1.7	98
C=CCSc1nc(NC)c2sccc2n1	94	-1	7	14	0.96	97
Cc1ccc(NC(=O)c2cc(C)n(-c3ccccc3)c2C)cc1	65	52	39*	88*	0.33	24
O=C(COc1ccc(OCc2ccccc2)cc1)NN=C1CCCC1	111	12	-12	-6	1	106
CCc1sc(C(=O)NCCc2ccc(S(N)(=O)=O)cc2)cc1Br	100	2	-3	8	1.1	95
Cc1ccc(C2=NN(S(=O)(=O)c3ccccc3)C(c3ccccc3O)C2)cc1 (stereo not drawn)	104	12	-6	-6	1.4	108
CCOC(=O)c1sc(NC(=O)C(C)(C)C)cc1C	131*	74	-35	7	2.6	102
O=C(/C=C/c1ccc(Cl)cc1Cl)N1CCc2ccccc21	141*	103	-45	9	2.9	97
Oc1ccc2c(c1)oc1cc(O)ccc12	95	2	6	9	7*	96
Cn1c(=O)c2c(nc(CN3CCN(CCO)CC3)n2Cc2cccc3ccccc23)n(C)c1=O	105	-9	-6	8	4.3*	97
COc1cccc2cc(-c3nc(-c4cccs4)cs3)c(=O)oc12	133*	105	-37	-5	1.3	105
N#C/C(=C\c1ccc([N+](=O)[O-])cc1)c1nc(C2CC2)cs1	106	29	-6	8	1.5	92
CC(=O)NC1C(=O)N=C(SCc2ccccc2)NC1=O (stereo not drawn)	105	-5	-2	-2	1	103
CN(C(=O)COC(=O)c1nc(Cl)c(Cl)c(Cl)c1Cl)C1CCS(=O)(=O)C1 (stereo not drawn)	95	-59	4	2	1.8	103
N#C/C(=C\c1ccc(Cl)c([N+](=O)[O-])c1)c1ccccn1	97	42	2	16	1.2	90
CCOC(=O)C1C(c2ccc(O)c(O)c2)NC(=S)NC1(O)C(F)(F)F (stereo not drawn)	98	0	2	0	1.1	98
Cc1ccc(C)c(NC(=S)NCCN(C2CCCCC2)C2CCCC2)c1	108	9	-10	-18	0.96	116
Cc1cc(NC(=O)CSc2nc3ccccc3c(=O)n2C(C)c2ccccc2)no1 (stereo not drawn)	89	22	12	-33	3.6*	134*
Cc1nn(-c2ccccc2)c(Cl)c1/C=N/Nc1ccc(Cl)c(C(=O)O)c1	62	74	42*	44*	10*	63
Cc1csc(SCc2nnc(-c3ccccc3Br)o2)n1	134*	185*	-37	7	5.4*	98
CC(C)(O)C(=O)N=Nc1c(O)[nH]c2ccccc12	115	46	-17	-6	1.5	108
CCCCOc1ccc2c(c1)C(=O)c1cc(O)ccc1-2	149*	99	-52	16	.	91
COc1ccc2nc(-c3ccco3)c(-c3ccco3)nc2c1	99	6	1	4	0.75	102
COc1ccc(NC(=O)c2oc3ccccc3c2NC(=O)c2ccc3c(c2)OCO3)cc1	97	-6	3	22	0.48	84
SMILES	STAT1 activator	APP 5'UTR act	STAT1 blocker	STAT3 inh	NF-kB expr up	STAT3 act
Cc1c(C)c2ccc(OCC(=O)N3CCOCC3)c(C)c2oc1=O	108	1	-12	8	1.2	99
Cc1ccc(OCCCn2c(=O)sc3ccccc32)cc1	104	-4	-4	22	1.6	84
N=C1C(c2nc3ccccc3s2)=C(O)CN1c1ccccc1	149*	17	-55	4	1.6	103
COc1cccc(C(=O)N/N=c2\sc3ccccc3n2C)c1	106	-1	-7	8	0.94	94
Cc1cc(C(=O)CSc2nnc(-c3cccs3)n2Cc2ccccc2)c(C)n1C	92	8	9	6	0.85	98
CCN(CC)S(=O)(=O)c1ccc(C(=O)NCc2n[nH]c(=S)n2-c2ccc(Cl)c(Cl)c2)cc1	94	-3	8	8	1.3	98
Clc1ccc(CN=C2Nc3ccccc3CS2)cc1	126	115	-29	-4	4.8*	108
CC(=O)Nc1sc2c(c1C(N)=O)CCC2	94	-10	1	7	0.82	95
Cc1ccc(O)c(C(=O)CC(=O)c2cccc(F)c2)c1	130*	84	-32	4	1.5	102
O=C(Cn1cnc2c(oc3ccccc32)c1=O)c1ccccc1	148*	102	-53	-1	2.7	105
CCN(C(=O)CN1CCN(S(=O)(=O)c2cc(Cl)ccc2Cl)CC1)c1c(N)n(Cc2ccccc2)c(=O)[nH]c1=O	120	-9	-22	1	1.3	97
COc1cccc(-c2cc(C(=O)Nc3ccccc3SC)no2)c1	129*	50	-32	12	1.3	98
CCCCC(=O)Nc1ccc(NC(=S)NC(=O)c2cccs2)cc1OC	105	11	-6	3	1.1	98
Clc1ccc(SCc2cn3ccsc3n2)cc1	134*	72	-38	6	2.3	97
COc1ccc(C(=O)Nc2cc(C(=O)NCCc3ccccc3)ccc2Cl)cc1	107	31	-8	-9	1.1	108
Sc1oc(-c2ccccc2)cc1C=Nc1ccccc1	134*	30	-37	-10	3	109
COc1ccc2[nH]c3c(=O)n(CCCCC(=O)NCCC(C)C)c(=S)[nH]c3c2c1	103	21	-6	-18	1.2	115
CCc1nc2ccccc2c2nc3ccccc3n12	97	-2	3	21	1.2	86
Cc1cccc(/C(N)=N/OC(=O)c2ccc3c(c2)OCO3)c1	145*	192*	-50	33	4.3*	71
O=c1/c(=C/c2ccc(O)cc2)sc2nc3cc(Br)cnc3n12	110	-21	-11	-6	1.4	107
CC1CCN(S(=O)(=O)c2cc([N+](=O)[O-])ccc2Cl)CC1	97	-9	5	5	1.2	100
Cc1c(Cl)ccc2c(C(=O)NCCN3CCCCC3)cc(-c3ccccn3)nc12	116	13	-20	-42	0.98	134*
CCCC(=O)Nc1nc2ccc(OC)cc2s1	144*	61	-46	8	3.1	94
CCCOc1ccc(-c2csc(N)n2)cc1[N+](=O)[O-]	138*	67	-42	-24	2.3	115

Source: PubChem
